ChEMBL document CHEMBL1255417, “Correlation between in vitro activity of posaconazole and in vivo efficacy against Rhizopus oryzae infection in mice” (Antimicrob Agents Chemother, 2010)
In brackets after ≈: the same amount, converted by molar mass. Activity calls are given as the source filed them. The rule behind the calls is not given here.

Assays:
Rhizopus arrhizus [1] = assay: Antifungal activity against drug-susceptible Rhizopus oryzae UTHSC 04-1613 by broth microdilution method; type: functional
In short: (§1)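 CLSI broth microdilution for filamentous fungi (M38-A2); MIC recorded in µg/ml against clinical isolates; breakpoints applied at 24 h.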

Rhizopus arrhizus [2] = assay: Antifungal activity against drug-susceptible Rhizopus oryzae UTHSC 06-4336 after 24 to 48 hrs; type: functional
In short: (§2)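 Minimum fungicidal concentration taken from the broth microdilution plates. From each well with complete inhibition (optically clear), 20 ul is plated on potato dextrose agar. Plates are incubated at 35°C for 24 to 48 h. The MFC is the lowest drug concentration giving no growth.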

Rhizopus arrhizus [3] = assay: Antifungal activity against drug-susceptible Rhizopus oryzae UTHSC 06-1080 by broth microdilution method; type: functional
In short: (§3)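 Posaconazole MIC in ug/ml, determined by broth microdilution following the CLSI guidelines for moulds (M38-A2).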

Rhizopus arrhizus [4] = assay: Antifungal activity against drug-susceptible Rhizopus oryzae UTHSC 05-2447 at 5 ug by disk diffusion assay; type: functional; settings: read-out: DIZ
In short: (§4)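 Neo-Sensitabs tablet diffusion on Mueller-Hinton agar, following guidelines for molds; 9 mm tablets containing 5 µg posaconazole; inhibition zone diameter measured in mm; zone breakpoints applied at 24 h.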

Rhizopus arrhizus [5] = assay: Antifungal activity against drug-susceptible Rhizopus oryzae UTHSC 03-112 after 24 to 48 hrs; type: functional
Rhizopus arrhizus [6] = assay: Antifungal activity against drug-intermediate Rhizopus oryzae UTHSC 04-3109 after 24 to 48 hrs; type: functional
Rhizopus arrhizus [7] = assay: Antifungal activity against drug-intermediate Rhizopus oryzae UTHSC 07-365 after 24 to 48 hrs; type: functional
Rhizopus arrhizus [8] = assay: Antifungal activity against drug-susceptible Rhizopus oryzae UTHSC 412-546 by broth microdilution method; type: functional
Rhizopus arrhizus [9] = assay: Antifungal activity against drug-susceptible Rhizopus oryzae UTHSC 02-2882 infected in OF1 mouse assessed as reduction in kidney fungal load at 10-30 mg/kg, po bid; type: functional, organism-based
In short: (§5)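 Tissue burden in immunosuppressed male OF1 mice, using cyclophosphamide 200 mg/kg i.p. plus 5-fluorouracil 150 mg/kg i.v. on day −1. Mice received 2 × 10^4 CFU i.v. by tail vein, then oral gavage at 10, 20 or 30 mg/kg BID from 24 h post-challenge, with ceftazidime cover; untreated controls. Groups of 10 were killed on day 4. Kidneys and brains were homogenized in 2 ml saline, serially diluted 10-fold, plated on PDA and counted after 24 h at 35°C.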

Rhizopus arrhizus [10] = assay: Antifungal activity against drug-susceptible Rhizopus oryzae UTHSC 05-197 by broth microdilution method; type: functional; in short: as §1
Rhizopus arrhizus [11] = assay: Antifungal activity against drug-intermediate Rhizopus oryzae UTHSC 04-3109 infected in OF1 mouse assessed as reduction in brain fungal load at 10-30 mg/kg, po bid treated 24 hrs after fungal infection; type: functional, organism-based; in short: as §5
Rhizopus arrhizus [12] = assay: Antifungal activity against drug-susceptible Rhizopus oryzae UTHSC 04-443 by broth microdilution method; type: functional; in short: as §1
Rhizopus arrhizus [13] = assay: Antifungal activity against drug-susceptible Rhizopus oryzae UTHSC 05-3580 after 24 to 48 hrs; type: functional; in short: as §2
Rhizopus arrhizus [14] = assay: Antifungal activity against drug-susceptible Rhizopus oryzae UTHSC 06-2374 by broth microdilution method; type: functional; in short: as §3
Rhizopus arrhizus [15] = assay: Antifungal activity against drug-susceptible Rhizopus oryzae UTHSC 03-228 by broth microdilution method; type: functional
In short: (§6)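 Broth microdilution MIC in µg/ml, run per the CLSI (formerly NCCLS) guideline for filamentous fungi, M38-A2.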

Rhizopus arrhizus [16] = assay: Antifungal activity against drug-susceptible Rhizopus oryzae UTHSC 03-511 after 24 to 48 hrs; type: functional
In short: (§7)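 Minimum fungicidal concentration: 20 µl from each microdilution well showing complete inhibition (optically clear) plated on potato dextrose agar, incubated 35°C for 24 to 48 h; MFC taken as lowest drug concentration giving no growth.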

Rhizopus arrhizus [17] = assay: Antifungal activity against drug-susceptible Rhizopus oryzae UTHSC 05-197 after 24 to 48 hrs; type: functional; in short: as §7
Rhizopus arrhizus [18] = assay: Antifungal activity against drug-susceptible Rhizopus oryzae UTHSC 06-731 by broth microdilution method; type: functional
Rhizopus arrhizus [19] = assay: Antifungal activity against drug-susceptible Rhizopus oryzae UTHSC 05-3580 by broth microdilution method; type: functional; in short: as §3
Rhizopus arrhizus [20] = assay: Antifungal activity against drug-intermediate Rhizopus oryzae UTHSC 04-3109 infected in OF1 mouse assessed as increase in mouse survival at 20-30 mg/kg, po bid treated 24 hrs after fungal infection; type: functional, organism-based
In short: (§8)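 Survival model in male OF1 mice, 30 g. Mice were immunosuppressed 1 day before infection with cyclophosphamide 200 mg/kg i.p. plus 5-fluorouracil 150 mg/kg i.v., then infected i.v. via lateral tail vein with 2 × 10^4 CFU in 0.2 ml saline. Oral gavage at 10, 20 or 30 mg/kg BID began 24 h post-challenge for 7 days. Ceftazidime 5 mg/day s.c. was given days 1–7. Groups of 10 were checked daily for 20 days; untreated controls.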

Rhizopus arrhizus [21] = assay: Antifungal activity against drug-susceptible Rhizopus oryzae UTHSC 03-2970 at 5 ug by disk diffusion assay; type: functional; settings: read-out: DIZ
In short: (§9)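 Neo-Sensitabs tablet diffusion on Mueller-Hinton agar, following the guidelines for molds. Tablets were 9 mm in diameter and held 5 µg of drug. The read-out was inhibition zone diameter in mm.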

Rhizopus arrhizus [22] = assay: Antifungal activity against drug-susceptible Rhizopus oryzae UTHSC 03-299 by broth microdilution method; type: functional; in short: as §1
Rhizopus arrhizus [23] = assay: Antifungal activity against drug-susceptible Rhizopus oryzae UTHSC 06-2374 after 24 to 48 hrs; type: functional; in short: as §2
Rhizopus arrhizus [24] = assay: Antifungal activity against drug-susceptible Rhizopus oryzae UTHSC 06-89 infected in OF1 mouse assessed as reduction in brain fungal load at 10-30 mg/kg, po bid; type: functional, organism-based
Rhizopus arrhizus [25] = assay: Antifungal activity against drug-intermediate Rhizopus oryzae UTHSC 04-3109 at 5 ug by disk diffusion assay; type: functional; settings: read-out: DIZ; in short: as §9
Rhizopus arrhizus [26] = assay: Antifungal activity against drug-susceptible Rhizopus oryzae UTHSC 05-2975 by broth microdilution method; type: functional; in short: as §3
Rhizopus arrhizus [27] = assay: Antifungal activity against drug-intermediate Rhizopus oryzae UTHSC 05-3032 infected in OF1 mouse assessed as increase in mouse survival at 20-30 mg/kg, po bid treated 24 hrs after fungal infection; type: functional, organism-based; in short: as §8
Rhizopus arrhizus [28] = assay: Antifungal activity against drug-susceptible Rhizopus oryzae UTHSC 03-547 by broth microdilution method; type: functional; in short: as §1
Rhizopus arrhizus [29] = assay: Antifungal activity against drug-susceptible Rhizopus oryzae UTHSC 05-1817 by broth microdilution method; type: functional; in short: as §1
Rhizopus arrhizus [30] = assay: Antifungal activity against drug-susceptible Rhizopus oryzae UTHSC 03-2970 after 24 to 48 hrs; type: functional
Rhizopus arrhizus [31] = assay: Antifungal activity against drug-susceptible Rhizopus oryzae UTHSC 03-1826 by broth microdilution method; type: functional; in short: as §6
Rhizopus arrhizus [32] = assay: Antifungal activity against drug-susceptible Rhizopus oryzae UTHSC 05-3132 at 5 ug by disk diffusion assay; type: functional; settings: read-out: DIZ
In short: (§10)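 Neo-Sensitabs tablet diffusion on Mueller-Hinton agar, run per the mould guidelines. Tablets are 9 mm in diameter and carry 5 ug posaconazole. The read-out is the inhibition zone diameter in mm.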

Rhizopus arrhizus [33] = assay: Antifungal activity against drug-susceptible Rhizopus oryzae UTHSC 06-1351 at 5 ug by disk diffusion assay; type: functional; settings: read-out: DIZ; in short: as §10
Rhizopus arrhizus [34] = assay: Antifungal activity against drug-susceptible Rhizopus oryzae UTHSC 05-1679 at 5 ug by disk diffusion assay; type: functional; settings: read-out: DIZ; in short: as §4
Rhizopus arrhizus [35] = assay: Antifungal activity against drug-susceptible Rhizopus oryzae UTHSC 2868 by broth microdilution method; type: functional

CC[C@@H]([C@H](C)O)n1ncn(-c2ccc(N3CCN(c4ccc(OC[C@@H]5CO[C@@](Cn6cncn6)(c6ccc(F)cc6F)C5)cc4)CC3)cc2)c1=O [POSACONAZOLE]
MIC (Rhizopus arrhizus [1]): 0.5 µg/mL (≈ 0.713 µM) | MFC (Rhizopus arrhizus [2]): 1 µg/mL (≈ 1.43 µM) | MIC (Rhizopus arrhizus [3]): 1 µg/mL (≈ 1.43 µM) | zone of inhibition at 5 µg/disc (Rhizopus arrhizus [4]): 17 mm | MFC (Rhizopus arrhizus [5]): 1 µg/mL (≈ 1.43 µM) | MFC (Rhizopus arrhizus [6]): > 16 µg/mL | MFC (Rhizopus arrhizus [7]): 16 µg/mL (≈ 22.8 µM) | MIC (Rhizopus arrhizus [8]): 1 µg/mL (≈ 1.43 µM) | Activity (Rhizopus arrhizus [9]): Active | MIC (Rhizopus arrhizus [10]): 0.25 µg/mL (≈ 0.357 µM) | Activity (Rhizopus arrhizus [11]): inactive | MIC (Rhizopus arrhizus [12]): 0.5 µg/mL (≈ 0.713 µM) | MFC (Rhizopus arrhizus [13]): 1 µg/mL (≈ 1.43 µM) | MIC (Rhizopus arrhizus [14]): 0.5 µg/mL (≈ 0.713 µM) | MIC (Rhizopus arrhizus [15]): 0.25 µg/mL (≈ 0.357 µM) | MFC (Rhizopus arrhizus [16]): 1 µg/mL (≈ 1.43 µM) | MFC (Rhizopus arrhizus [17]): 0.5 µg/mL (≈ 0.713 µM) | MIC (Rhizopus arrhizus [18]): 0.5 µg/mL (≈ 0.713 µM) | MIC (Rhizopus arrhizus [19]): 0.5 µg/mL (≈ 0.713 µM) | Activity (Rhizopus arrhizus [20]): Active | zone of inhibition at 5 µg/disc (Rhizopus arrhizus [21]): 20 mm | MIC (Rhizopus arrhizus [22]): 1 µg/mL (≈ 1.43 µM) | MFC (Rhizopus arrhizus [23]): 1 µg/mL (≈ 1.43 µM) | Activity (Rhizopus arrhizus [24]): Active | zone of inhibition at 5 µg/disc (Rhizopus arrhizus [25]): 14 mm | MIC (Rhizopus arrhizus [26]): 1 µg/mL (≈ 1.43 µM) | Activity (Rhizopus arrhizus [27]): Active | MIC (Rhizopus arrhizus [28]): 0.25 µg/mL (≈ 0.357 µM) | MIC (Rhizopus arrhizus [29]): 0.25 µg/mL (≈ 0.357 µM) | MFC (Rhizopus arrhizus [30]): 4 µg/mL (≈ 5.71 µM) | MIC (Rhizopus arrhizus [31]): 0.5 µg/mL (≈ 0.713 µM) | zone of inhibition at 5 µg/disc (Rhizopus arrhizus [32]): 20 mm | zone of inhibition at 5 µg/disc (Rhizopus arrhizus [33]): 25 mm | zone of inhibition at 5 µg/disc (Rhizopus arrhizus [34]): 18 mm | MIC (Rhizopus arrhizus [35]): 1 µg/mL (≈ 1.43 µM)
